From PubChem BioAssay come the findings set out here.

Unmarked numbers belong to inactive results. Records with an inconclusive call do not appear. Calls of active or inactive are those of the source.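 Rule for the calls, unless noted: active = cell viability at or below a set limit in both duplicate runs, the limit being the all-compound median minus 4 SD (cut at about 23% in these data, passing the limit was not always enough); inconclusive = no clear call, values can overlap the other calls; inactive = the rest.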

The nature of experiment [1]: S. cerevisiae growth inhibition in permissive medium (OD615), pilot counter-assay for S. cerevisiae lifespan shortening project, permissive growth control (AID 705;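 active = growth inhibition above 25% in both replicates, a cutoff set 3 SD above the mean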). The settings on record: OD615, 24 h, at 10 µM, active compounds read high. In outline:
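Material: engineered DeaD yeast; Compound: one dose 10 µM, DMSO 0.25% final; Detection: absorbance (optical density) at 615 nm; Buffer or medium: permissive raffinose/galactose medium; Timing: 24 h exposure, 30 °C.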

A short description of experiment [2]: S. cerevisiae growth inhibition in restrictive medium, OD615, pilot screen, restrictive growth control, yeast lifespan reduction project (AID 706;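 active = growth inhibition above a set limit, 3 SD over mean compound inhibition, in both replicates, cut at about 43% in these data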;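 note: modified DeaD lifespan yeast strain shifted to restrictive glucose medium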). As to conditions: OD615, 48 h, at 10 µM, active compounds read high. In a few lines:
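Buffer or medium: restrictive glucose medium (CSMM-D); test system: modified S. cerevisiae; doses: single dose of 10 µM compound final, 0.25% DMSO; schedule: 48 h compound exposure at 30 °C; detection: absorbance (optical density) measured at 615 nm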

Experiment [3] in a line: doxorubicin toxicity protection in MRP-1 cells – H69AR cells, CellTiter-Glo, duplicate, MRP-1 activator project, pilot screen (AID 807;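 active = viability increase at or above a cutoff of the median across tested compounds plus 3 SD, cut at about 8.5% in these data, passing the limit was not always enough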;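 note: compound pretreatment 18-22 h then 72 h combined with doxorubicin; 0% = doxorubicin alone and 100% = vehicle without doxorubicin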). As to conditions: H69AR viability with doxorubicin, CellTiter-Glo luminescence; at 10 µM; active compounds read high. A general note: Cellular ATP, detected with luciferase, serves as a proxy for viable cell number.
A short description of experiment [4]: viability of HCT116 without oncogenic beta-catenin – human colon tumor cells, pilot screen (AID 823).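 Note: 0% = wells killed by 20 µM Hyamine and 100% = untreated DMSO cell wells.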 As to conditions: HCT116 beta-catenin knockout viability, CellTiter-Glo, 60 h; at 10 µM; active compounds read low.
A short description of experiment [5]: viability of PTEN-null HCT116 cells – cell-based, HCT116 clonal line, CellTiter-Glo, pilot screen (AID 824;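 active = viability at or below 27.92% in each of two runs, the all-compound median minus 4 SD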;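 note: 0% = 20 µM Hyamine control and 100% = vehicle cell control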). The settings on record: HCT116 PTEN-deleted viability, 60 h, at 10 µM, active compounds read low.
Experiment [6] in a line: RAM pathway blockade in budding yeast – dse1pr::URA3 reporter, 5-FOA selection, pilot screen (AID 869;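 active = inhibition over a set limit, the all-compound mean plus 3 SD, in both replicate runs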;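 note: 0% = DMSO wells with no growth and 100% = 10 µM 1-NA-PP1 with full growth; RAM network block rescues cells from 5-FOA so hits raise OD615 growth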). The settings on record: S. cerevisiae dse1pr::URA3 5-FOA growth, OD615, 2 d; at 10 µM; active compounds read high; strain carries analog-sensitive mutant Cbk1 kinase.
Experiment [7] is described as follows: RAM signaling pathway blockade in yeast – S. cerevisiae, Pdr1DBD-CYC8 efflux-inhibited sensitized strain, primary screen (AID 1298;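 active = RAM network inhibition above 8.4% in each of two replicates, 3 SD over the compound average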;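 note: 0% = DMSO untreated cells without growth and 100% = 10 µM 1-NA-PP1 full growth; higher means more yeast growth rescued from 5-FOA killing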). The settings on record: S. cerevisiae cbk1-as DSE1-URA3 strain, 5-FOA growth OD615, 2 d; at 50 µM; active compounds read high.

For orientation: viability means a read-out of living cells in per cent, often relative to untreated cells. Usually inhibition stands for the drop in the measured response relative to a control, in per cent.

In the case of `CCOC(=O)c1ccc(NC2c3ccccc3C(=O)N2c2cccnc2)cc1` (stereo unspecified), the growth inhibition in experiment [1] is 0.43%; in experiment [2], 1.2%. Further, the viability increase in experiment [3] is -3.72%. For the same compound, the results for the viability in experiment [4] and in experiment [5] were 65.5% and 67.6%, respectively. For the same compound, the inhibition in experiment [6] was 0.67%. The RAM network inhibition in experiment [7] was 2.21%.
Consider `Cn1nnnc1SCC(=O)Nc1ccc(N2CCOCC2)cc1`, for which the growth inhibition is -4.58% in experiment [1] and 7.83% in experiment [2]. Moreover, the viability increase in experiment [3] was -1.01%. Besides, the results for the viability in experiment [4] and in experiment [5] were 95.8% and 97.5%, respectively. In addition, the inhibition in experiment [6] was 0.97%. Moreover, the RAM network inhibition in experiment [7] was 0.68%.
`Cn1c(=O)[nH]c(=O)c2c1nc(N1CCCC1)n2CC(O)COc1ccccc1` (stereo unspecified): the figures for the growth inhibition in experiment [1] and in experiment [2] were -10.3% and -7.92%, respectively. For the same compound, in experiment [3], the viability increase is -2.57%. Besides, the viability is 100% in experiment [4] and 102% in experiment [5]. The inhibition in experiment [6] is 2.5%. The RAM network inhibition in experiment [7] was 1.94%.
For `N#CC(c1nc2ccccc2nc1N1CCCC1)S(=O)(=O)c1ccccc1` (stereo unspecified), the growth inhibition is -17.2% in experiment [1] and -3.85% in experiment [2]. Also, in experiment [3], the viability increase was -4.56%. The viability in experiment [4] is 81.9%; in experiment [5], 84.5%. In experiment [6], the inhibition was 0.815%. In experiment [7], the RAM network inhibition is 5.73%.
As for `Cc1ccc(-c2nn(CC(=O)O)c(=O)c3ccccc23)cc1`, the results for the growth inhibition in experiment [1] and in experiment [2] were -19.3% and -13.9%, respectively. Moreover, the viability increase in experiment [3] was 1.3%. The viability was 104% in experiment [4] and 96.2% in experiment [5]. Moreover, the inhibition in experiment [6] was 2.12%. Besides, the RAM network inhibition in experiment [7] is 1.1%.
On to `CC1(C)CC(=O)c2c(Cc3ccccc3)n[nH]c2C1`, for which the results for the growth inhibition in experiment [1] and in experiment [2] were 0.375% and -8.27%, respectively. Moreover, in experiment [3], the viability increase was -1.7%. In addition, the viability in experiment [4] was 98.3%; in experiment [5], 90.5%. Moreover, the inhibition in experiment [6] is 2.2%. In addition, the RAM network inhibition in experiment [7] was -0.11%.
For `CCn1c(C2CC(=O)N(c3cc(C)cc(C)c3)C2)nc2ccccc21` (stereo unspecified), the growth inhibition in experiment [1] is -6.28%; in experiment [2] it was -7%. The viability increase in experiment [3] is -4.36%. The viability is 87% in experiment [4] and 85% in experiment [5]. In experiment [6], the inhibition was 1.13%. Also, the RAM network inhibition in experiment [7] was 4.85%.
Take `COC(=O)C1(C)NC(=O)c2ccccc2N1` (stereo unspecified): the growth inhibition in experiment [1] is -6.57%; in experiment [2], -7.71%. For the same compound, the viability increase in experiment [3] is -0.86%. Besides, the figures for the viability in experiment [4] and in experiment [5] were 102% and 99.2%, respectively. Further, the inhibition in experiment [6] is 0.47%. The RAM network inhibition in experiment [7] was 5.23%.
Regarding `COC(=O)CSC1=C(C#N)C(c2ccccc2F)CC(=O)N1` (stereo unspecified), the growth inhibition in experiment [1] is -9.32%; in experiment [2] it was -6.92%. In experiment [3], the viability increase was -2.29%. In addition, the viability in experiment [4] is 92.6%; in experiment [5] it was 94.1%. Further, the inhibition in experiment [6] is 1.32%. The RAM network inhibition in experiment [7] is 0.84%.
Turning to `O=C1CC(c2ccco2)CC2=C1C1c3ccccc3C(=O)N1c1ccccc1N2` (stereo unspecified), the growth inhibition is -9.63% in experiment [1] and -5.43% in experiment [2]. Also, the viability increase in experiment [3] is 3.98%. The viability in experiment [4] is 7.74% (active); in experiment [5], 7.59% (active). Besides, the inhibition in experiment [6] is 1.36%. The RAM network inhibition in experiment [7] is 4.2%.
Turning to `COc1cccc(C2CC(c3ccccc3OC)n3ncnc3N2)c1` (stereo unspecified), the results for the growth inhibition in experiment [1] and in experiment [2] were -4.81% and 8.07%, respectively. Also, the viability increase in experiment [3] was -5.2%. Moreover, the viability in experiment [4] was 90.1%; in experiment [5], 71.2%. Further, the inhibition in experiment [6] was 0.455%. Further, the RAM network inhibition in experiment [7] is -0.26%.
For `CCCCN(C)Cc1c(C)[nH]c2ccc(OCC)cc2c1=O`, the growth inhibition in experiment [1] is -11.7%; in experiment [2], -20%. Moreover, in experiment [3], the viability increase is -0.94%. The viability in experiment [4] is 93.6%; in experiment [5], 97.9%. Further, in experiment [6], the inhibition is 1.4%. Also, the RAM network inhibition in experiment [7] was 4.04%.
Consider `O=C(CSc1ncnc2nc[nH]c12)N1CCOCC1`, for which the growth inhibition is -15.7% in experiment [1] and -14.4% in experiment [2]. The viability increase in experiment [3] was -0.96%. Further, the viability is 86% in experiment [4] and 102% in experiment [5]. Besides, in experiment [6], the inhibition was -0.435%. Moreover, the RAM network inhibition in experiment [7] is 2.34%.
As to `CCCCC(=O)Nc1ncc2c(n1)CC(C)(C)CC2=O`, the growth inhibition was -7.95% in experiment [1] and -5.04% in experiment [2]. In addition, the viability increase in experiment [3] is -2.35%. Besides, the viability is 96.1% in experiment [4] and 98.2% in experiment [5]. For the same compound, the inhibition in experiment [6] was 2.94%. The RAM network inhibition in experiment [7] is 1.03%.
As to `Cn1c(=O)c2c(SCC(=O)N3CCN(c4ccccc4)CC3)nc(C3CC3)nc2n(C)c1=O`, the results for the growth inhibition in experiment [1] and in experiment [2] were 10.6% and -3.49%, respectively. Further, the viability increase in experiment [3] is -2.93%. Further, the viability is 82.5% in experiment [4] and 79.8% in experiment [5]. The inhibition in experiment [6] is 3.71%. In addition, the RAM network inhibition in experiment [7] was 6.69%.
Regarding `COc1cc(N)ccc1Cc1ccc(N)cc1OC`, the growth inhibition in experiment [1] was -5.34%; in experiment [2] it was -2.19%. The viability increase in experiment [3] is -4.54%. Also, the values for the viability in experiment [4] and in experiment [5] were 85.9% and 90.8%, respectively. The inhibition in experiment [6] is -0.06%. For the same compound, in experiment [7], the RAM network inhibition was 6.85%.
In the case of `CCSc1nnc(NC(=O)c2cccc(OCc3c(C)noc3C)c2)s1`, the growth inhibition was 1.08% in experiment [1] and 21.9% in experiment [2]. Also, the viability increase in experiment [3] was 0.55%. Also, the results for the viability in experiment [4] and in experiment [5] were 98.2% and 92.6%, respectively. Further, the inhibition in experiment [6] is 2.79%. The RAM network inhibition in experiment [7] was 4.07%.
For `CCOc1ccc(N(CC(=O)NCc2ccc(F)cc2)S(=O)(=O)c2c(C)noc2C)cc1`, the growth inhibition in experiment [1] is -15.6%; in experiment [2], -8.36%. Further, in experiment [3], the viability increase is -1.36%. The viability is 99.3% in experiment [4] and 92.8% in experiment [5]. Moreover, in experiment [6], the inhibition is 2.25%. In experiment [7], the RAM network inhibition is 2.84%.
